{"source": "ChEMBL document CHEMBL3872205", "about": "“Design, synthesis and evaluation of novel potent angiotensin II receptor 1 antagonists” (Eur J Med Chem, 2016)", "key": {"[1]": {"experiment": "AUC (0 to 72 hrs) in Wistar rat spleen at 15 mg/kg, po by HPLC analysis", "type": "ADME, organism-based", "parameters": "dose 15 mg/kg, time < 72 hr, route oral", "in_short": "(§1)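 Wistar rats (180 ± 20 g) were dosed orally at 10, 15 or 30 mg/kg. Heart, liver, spleen, lung, kidney and brain were collected at 0–72 h (n = 6 per point). Tissue was rinsed, blotted and homogenized in saline (0.25 g/1 mL), then spun at 10,000 × g. Supernatant was methanol-extracted, dried under nitrogen at 50 °C, reconstituted in methanol and run on C18 HPLC (acetonitrile 60%/water 40%, 1.0 mL/min).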"}, "[2]": {"experiment": "AUC (0 to 72 hrs) in Wistar rat Heart at 30 mg/kg, po by HPLC analysis", "type": "ADME, organism-based", "parameters": "time < 72 hr, dose 30 mg/kg, route oral", "in_short": "as §1"}, "[3]": {"experiment": "AUC (0 to infinity) in Wistar rat Heart at 15 mg/kg, po by HPLC analysis", "type": "ADME, organism-based", "parameters": "dose 15 mg/kg, time infinity, route oral", "in_short": "as §1"}, "[4]": {"experiment": "Half life in Wistar rat liver at 30 mg/kg, po by HPLC analysis", "type": "ADME, organism-based", "in_short": "(§2)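 Tissue distribution in male Wistar rats given oral 10, 15 or 30 mg/kg; heart, liver, spleen, lung, kidney and brain collected predose and 0.5–72 h post-dose (n = 6 per time). Tissue rinsed in saline, homogenised 0.25 g/1 mL saline, methanol extraction, dried under nitrogen, reconstituted in methanol. Analysis by reverse-phase C18 HPLC, acetonitrile/water 60:40, 1.0 mL/min, ambient temperature.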"}, "[5]": {"experiment": "Tmax in Wistar rat brain at 30 mg/kg, po by HPLC analysis", "type": "ADME, organism-based", "in_short": "(§3)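 Male Wistar rats (180 ± 20 g) received a single oral dose of 10, 15 or 30 mg/kg. Tissues were collected at 0, 0.5, 1, 2, 4, 6, 8, 12, 24, 48 and 72 h (n = 6 per point). Samples of 0.25 g were rinsed, then homogenized in saline (0.25 g/1 mL) and centrifuged at 10,000 × g. Supernatant was methanol-extracted, dried under nitrogen at 50 °C and reconstituted in methanol. Analysis was by C18 HPLC (acetonitrile 60% / water 40%, 1.0 mL/min).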"}, "[6]": {"experiment": "Tmax in Wistar rat spleen at 10 mg/kg, po by HPLC analysis", "type": "ADME, organism-based"}, "[7]": {"experiment": "AUC (0 to infinity) in Wistar rat plasma at 15 mg/kg, po by HPLC analysis", "type": "ADME, organism-based", "parameters": "dose 15 mg/kg, route oral, time infinity", "in_short": "(§4)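 Male Wistar rats (180 ± 20 g, n = 6 per group) got one oral dose. Heparinized blood was taken by retro-orbital puncture before dosing and at 0.5–72 h. Plasma was spun at 4000 × g, 4 °C, 10 min, spiked with internal standard and protein-precipitated with acetonitrile. Analysis was reverse-phase C18 HPLC (0.02 mol/L KH2PO4 55%/acetonitrile 45%, 1.0 mL/min). Calibration used 0.1–10 µg/mL, peak-height ratio, weighting concentration^-2.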"}, "[8]": {"experiment": "AUC (0 to 72 hrs) in Wistar rat liver at 10 mg/kg, po by HPLC analysis", "type": "ADME, organism-based", "parameters": "time < 72 hr, dose 10 mg/kg, route oral", "in_short": "as §1"}, "[9]": {"experiment": "Cmax in Wistar rat kidney at 30 mg/kg, po by HPLC analysis", "type": "ADME, organism-based", "parameters": "dose 30 mg/kg, route oral", "in_short": "as §2"}, "[10]": {"experiment": "MRT (0 to 72 hrs) in Wistar rat lung at 30 mg/kg, po by HPLC analysis", "type": "ADME, organism-based", "in_short": "as §3"}, "[11]": {"experiment": "AUC (0 to 72 hrs) in Wistar rat plasma at 30 mg/kg, po by HPLC analysis", "type": "ADME, organism-based", "parameters": "time < 72 hr, dose 30 mg/kg, route oral", "in_short": "as §4"}, "[12]": {"experiment": "Half life in Wistar rat kidney at 10 mg/kg, po by HPLC analysis", "type": "ADME, organism-based", "in_short": "as §2"}, "[13]": {"experiment": "Tmax in Wistar rat Heart at 15 mg/kg, po by HPLC analysis", "type": "ADME, organism-based", "in_short": "as §3"}, "Mus musculus": {"tested_on": "Mus musculus", "experiment": "Toxicity in ICR mouse assessed as change in body weight at 1200 mg/kg, po after 2 weeks", "type": "organism-based", "conditions": "in vivo, 336 h"}, "[14]": {"experiment": "AUC (0 to infinity) in Wistar rat liver at 30 mg/kg, po by HPLC analysis", "type": "ADME, organism-based", "parameters": "dose 30 mg/kg, time infinity, route oral", "in_short": "as §1"}, "[15]": {"experiment": "MRT (0 to infinity) in Wistar rat brain at 15 mg/kg, po by HPLC analysis", "type": "ADME, organism-based", "in_short": "as §3"}, "[16]": {"experiment": "Half life in Wistar rat Heart at 10 mg/kg, po by HPLC analysis", "type": "ADME, organism-based", "in_short": "as §2"}, "[17]": {"experiment": "Half life in Wistar rat kidney at 30 mg/kg, po by HPLC analysis", "type": "ADME, organism-based", "in_short": "as §2"}, "[18]": {"experiment": "Half life in Wistar rat Heart at 15 mg/kg, po by HPLC analysis", "type": "ADME, organism-based", "in_short": "as §2"}, "[19]": {"experiment": "MRT (0 to infinity) in Wistar rat kidney at 30 mg/kg, po by HPLC analysis", "type": "ADME, organism-based", "in_short": "as §3"}, "[20]": {"experiment": "AUC (0 to 72 hrs) in Wistar rat brain at 15 mg/kg, po by HPLC analysis", "type": "ADME, organism-based", "parameters": "dose 15 mg/kg, time < 72 hr, route oral", "in_short": "as §1"}, "[21]": {"experiment": "Half life in Wistar rat lung at 10 mg/kg, po by HPLC analysis", "type": "ADME, organism-based", "in_short": "as §2"}, "[22]": {"experiment": "Cmax in Wistar rat brain at 15 mg/kg, po by HPLC analysis", "type": "ADME, organism-based", "parameters": "dose 15 mg/kg, route oral", "in_short": "as §1"}, "[23]": {"experiment": "AUC (0 to 72 hrs) in Wistar rat Heart at 10 mg/kg, po by HPLC analysis", "type": "ADME, organism-based", "parameters": "time < 72 hr, dose 10 mg/kg, route oral", "in_short": "as §1"}, "[24]": {"experiment": "AUC (0 to 72 hrs) in Wistar rat brain at 10 mg/kg, po by HPLC analysis", "type": "ADME, organism-based", "parameters": "time < 72 hr, dose 10 mg/kg, route oral", "in_short": "as §1"}, "[25]": {"experiment": "Cmax in Wistar rat spleen at 10 mg/kg, po by HPLC analysis", "type": "ADME, organism-based", "parameters": "dose 10 mg/kg, route oral", "in_short": "as §2"}, "[26]": {"experiment": "Cmax in Wistar rat lung at 30 mg/kg, po by HPLC analysis", "type": "ADME, organism-based", "parameters": "dose 30 mg/kg, route oral", "in_short": "as §2"}, "[27]": {"experiment": "Cmax in Wistar rat lung at 15 mg/kg, po by HPLC analysis", "type": "ADME, organism-based", "parameters": "dose 15 mg/kg, route oral", "in_short": "as §2"}, "[28]": {"experiment": "MRT (0 to 72 hrs) in Wistar rat brain at 10 mg/kg, po by HPLC analysis", "type": "ADME, organism-based", "in_short": "as §2"}, "[29]": {"experiment": "Half life in Wistar rat lung at 30 mg/kg, po by HPLC analysis", "type": "ADME, organism-based", "in_short": "as §2"}, "[30]": {"experiment": "Tmax in Wistar rat lung at 30 mg/kg, po by HPLC analysis", "type": "ADME, organism-based", "in_short": "as §3"}, "[31]": {"experiment": "MRT (0 to 72 hrs) in Wistar rat kidney at 30 mg/kg, po by HPLC analysis", "type": "ADME, organism-based", "in_short": "as §2"}, "[32]": {"experiment": "AUC (0 to 72 hrs) in Wistar rat kidney at 30 mg/kg, po by HPLC analysis", "type": "ADME, organism-based", "parameters": "time < 72 hr, dose 30 mg/kg, route oral", "in_short": "as §1"}, "[33]": {"experiment": "Cmax in Wistar rat kidney at 15 mg/kg, po by HPLC analysis", "type": "ADME, organism-based", "parameters": "dose 15 mg/kg, route oral", "in_short": "as §2"}, "[34]": {"experiment": "MRT (0 to infinity) in Wistar rat lung at 15 mg/kg, po by HPLC analysis", "type": "ADME, organism-based", "in_short": "as §3"}, "[35]": {"experiment": "Toxicity in ig dosed ICR mouse assessed as mortality after 2 weeks", "type": "organism-based", "conditions": "in vivo, po"}, "[36]": {"experiment": "MRT (0 to infinity) in Wistar rat liver at 15 mg/kg, po by HPLC analysis", "type": "ADME, organism-based", "in_short": "as §3"}}}
{"smiles": "CCCCC1=NC2(CCCC2)C(=O)N1Cc1ccc2c(ccn2-c2ccccc2-c2nnn[nH]2)c1", "values": [{"measurement": "AUC(0-t) at 72 h", "setting": "[1]", "result": 11900, "unit": "ng·h/mL"}, {"measurement": "AUC(0-t) at 72 h", "setting": "[2]", "result": 7360, "unit": "ng·h/mL"}, {"measurement": "AUC(0-inf)", "setting": "[3]", "result": 6700, "unit": "ng·h/mL"}, {"measurement": "half-life", "setting": "[4]", "result": 2.12, "unit": "h"}, {"measurement": "Tmax", "setting": "[5]", "result": 5.83, "unit": "h"}, {"measurement": "Tmax", "setting": "[6]", "result": 2, "unit": "h"}, {"measurement": "AUC(0-inf)", "setting": "[7]", "result": 26100, "unit": "ng·h/mL"}, {"measurement": "AUC(0-t) at 72 h", "setting": "[8]", "result": 3070, "unit": "ng·h/mL"}, {"measurement": "Cmax", "setting": "[9]", "result": 396, "unit": "ng/mL"}, {"measurement": "MRT last", "setting": "[10]", "result": 4.85, "unit": "h"}, {"measurement": "AUC(0-t) at 72 h", "setting": "[11]", "result": 89500, "unit": "ng·h/mL"}, {"measurement": "half-life", "setting": "[12]", "result": 26.9, "unit": "h"}, {"measurement": "Tmax", "setting": "[13]", "result": 4.67, "unit": "h"}, {"measurement": "Activity", "setting": "Mus musculus", "result": "Non-Toxic"}, {"measurement": "AUC(0-inf)", "setting": "[14]", "result": 15600, "unit": "ng·h/mL"}, {"measurement": "MRT inf", "setting": "[15]", "result": 11.6, "unit": "h"}, {"measurement": "half-life", "setting": "[16]", "result": 16.9, "unit": "h"}, {"measurement": "half-life", "setting": "[17]", "result": 22.4, "unit": "h"}, {"measurement": "half-life", "setting": "[18]", "result": 15.8, "unit": "h"}, {"measurement": "MRT inf", "setting": "[19]", "result": 24.1, "unit": "h"}, {"measurement": "AUC(0-t) at 72 h", "setting": "[20]", "result": 1180, "unit": "ng·h/mL"}, {"measurement": "half-life", "setting": "[21]", "result": 3.04, "unit": "h"}, {"measurement": "Cmax", "setting": "[22]", "result": 93.3, "unit": "ng/mL"}, {"measurement": "AUC(0-t) at 72 h", "setting": "[23]", "result": 825, "unit": "ng·h/mL"}, {"measurement": "AUC(0-t) at 72 h", "setting": "[24]", "result": 346, "unit": "ng·h/mL"}, {"measurement": "Cmax", "setting": "[25]", "result": 348, "unit": "ng/mL"}, {"measurement": "Cmax", "setting": "[26]", "result": 396, "unit": "ng/mL"}, {"measurement": "Cmax", "setting": "[27]", "result": 369, "unit": "ng/mL"}, {"measurement": "MRT last", "setting": "[28]", "result": 8.1, "unit": "h"}, {"measurement": "half-life", "setting": "[29]", "result": 2.35, "unit": "h"}, {"measurement": "Tmax", "setting": "[30]", "result": 2, "unit": "h"}, {"measurement": "MRT last", "setting": "[31]", "result": 24.9, "unit": "h"}, {"measurement": "AUC(0-t) at 72 h", "setting": "[32]", "result": 22400, "unit": "ng·h/mL"}, {"measurement": "Cmax", "setting": "[33]", "result": 210, "unit": "ng/mL"}, {"measurement": "MRT inf", "setting": "[34]", "result": 3.64, "unit": "h"}, {"measurement": "LD50 at 336 h", "setting": "[35]", "result": 1550, "unit": "mg/kg"}, {"measurement": "MRT inf", "setting": "[36]", "result": 4.77, "unit": "h"}]}
